# Experiments:
# NCI-H460 = experiment: Growth inhibition of human NCI-H460 cells after 48 hrs by sulforhodamine B assay; format: functional; conditions: NCI-H460, 48 h; for CC50: read-out: LC50 (the source's name)
# Outline: (§1)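 NCI five-dose screen on the full 60-cell-line panel. Cells were given 10-fold dilutions from 10^-4 to 10^-8 M with continuous 48 h exposure, and growth was read by SRB staining. Percent growth was taken from time-zero, control and treated absorbances. GI50, TGI and LC50 were then derived, the GI50 being the concentration that gives a 50% lower net protein increase than control.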
# 786-0 = experiment: Growth inhibition of human 786-0 cells assessed as cell growth at 10^-5 M after 48 hrs by sulforhodamine B assay; format: functional; conditions: 786-0, 48 h, read-out: Activity
# Outline: (§2)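 NCI 60-cell-line primary screen. Single concentration of 10^-5 M, 48 h incubation. End point by sulforhodamine B protein staining read spectrophotometrically. Reported as percent growth of treated cells relative to untreated control cells.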
# NCI-H23 = experiment: Growth inhibition of human NCI-H23 cells assessed as cell growth at 10^-5 M after 48 hrs by sulforhodamine B assay; format: functional; conditions: NCI-H23, 48 h, read-out: Activity
# Outline: (§3)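 NCI 60-cell-line primary one-dose screen. Cells were exposed to a single 10^-5 M concentration for 48 h. The end point was sulforhodamine B protein staining, read spectrophotometrically. Results are reported as percent growth of treated cells relative to untreated control cells.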
# SK-MEL-28 [1] = experiment: Growth inhibition of human SK-MEL-28 cells assessed as cell growth at 10^-5 M after 48 hrs by sulforhodamine B assay; format: functional; conditions: SK-MEL-28, 48 h, read-out: Activity; outline: as §3
# SK-MEL-28 [2] = experiment: Growth inhibition of human SK-MEL-28 cells after 48 hrs by sulforhodamine B assay; format: functional; conditions: SK-MEL-28, 48 h; for CC50: read-out: LC50 (the source's name); outline: as §1
# SF-539 = experiment: Growth inhibition of human SF539 cells assessed as cell growth at 10^-5 M after 48 hrs by sulforhodamine B assay; format: functional; conditions: SF-539, 48 h, read-out: Activity; outline: as §3
# HCT-116 = experiment: Growth inhibition of human HCT116 cells assessed as cell growth at 10^-5 M after 48 hrs by sulforhodamine B assay; format: functional; conditions: HCT-116, 48 h, read-out: Activity; outline: as §2
# BT-549 = experiment: Growth inhibition of human BT549 cells assessed as cell growth at 10^-5 M after 48 hrs by sulforhodamine B assay; format: functional; conditions: BT-549, 48 h, read-out: Activity; outline: as §2
# MDA-MB-435 = experiment: Growth inhibition of human MDA-MB-435 cells assessed as cell growth at 10^-5 M after 48 hrs by sulforhodamine B assay; format: functional; conditions: MDA-MB-435, 48 h, read-out: Activity; outline: as §3
# SK-MEL-2 = experiment: Growth inhibition of human SK-MEL-2 cells after 48 hrs by sulforhodamine B assay; format: functional; conditions: SK-MEL-2, 48 h; for CC50: read-out: LC50 (the source's name); outline: as §1
# DU-145 = experiment: Growth inhibition of human DU145 cells assessed as cell growth at 10^-5 M after 48 hrs by sulforhodamine B assay; format: functional; conditions: DU-145, 48 h, read-out: Activity; outline: as §2
# [3] = Aqueous solubility of the compound at pH 6.9 by UV spectroscopic analysis; format: physicochemical; conditions: aqueous solution
# Outline: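 Excess solid (10 mg) shaken in buffer at pH 6.9 or 7.8, 37 °C. The filtrate was diluted into the linear calibration range and dissolved drug measured by UV absorbance at λmax 272 nm. Values are the average of at least three agreeing independent measurements.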
# [4] = biological target: T1, DNA topoisomerase 1 (Homo sapiens) (UniProt P11387); experiment: Inhibition of human recombinant topoisomerase 1-mediated relaxation of supercoiled pBR322 DNA at 100 uM after 30 mins by agarose gel electrophoresis relative to control
# T1 sequence (whole entry): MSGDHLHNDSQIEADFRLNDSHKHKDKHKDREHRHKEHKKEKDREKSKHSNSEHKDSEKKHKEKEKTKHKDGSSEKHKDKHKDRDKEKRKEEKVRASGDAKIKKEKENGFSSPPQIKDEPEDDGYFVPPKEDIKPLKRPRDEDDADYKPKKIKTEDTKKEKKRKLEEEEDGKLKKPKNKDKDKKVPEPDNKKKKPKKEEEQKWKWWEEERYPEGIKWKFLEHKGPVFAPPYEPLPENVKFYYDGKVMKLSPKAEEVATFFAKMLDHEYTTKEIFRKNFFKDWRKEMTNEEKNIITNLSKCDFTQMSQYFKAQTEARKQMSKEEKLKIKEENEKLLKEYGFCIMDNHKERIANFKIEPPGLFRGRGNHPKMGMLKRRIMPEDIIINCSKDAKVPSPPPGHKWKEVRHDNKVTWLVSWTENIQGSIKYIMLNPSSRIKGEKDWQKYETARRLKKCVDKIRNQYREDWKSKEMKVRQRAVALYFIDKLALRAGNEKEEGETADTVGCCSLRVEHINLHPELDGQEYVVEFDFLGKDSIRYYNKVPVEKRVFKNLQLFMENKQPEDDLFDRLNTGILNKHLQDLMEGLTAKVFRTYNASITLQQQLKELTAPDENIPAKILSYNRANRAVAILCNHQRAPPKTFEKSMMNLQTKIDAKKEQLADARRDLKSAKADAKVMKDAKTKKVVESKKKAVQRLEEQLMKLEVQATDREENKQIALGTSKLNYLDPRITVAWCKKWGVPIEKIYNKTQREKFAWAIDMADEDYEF
# Outline: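 Recombinant human topo I (0.4 units) with 100 ng supercoiled pBR322, 37 °C for 30 min in Tris-HCl pH 7.9, 150 mM NaCl, 0.1% BSA, 1 mM spermidine, 5% glycerol. Compounds came from 20 mM DMSO stocks, with matched DMSO in the enzyme-only control. Stopped with sarcosyl; 1% agarose/TAE gel, ethidium stain, UV densitometry. Camptothecin was the positive control.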
# U-251 = experiment: Growth inhibition of human U251 cells assessed as cell growth at 10^-5 M after 48 hrs by sulforhodamine B assay; format: functional; conditions: U-251, 48 h, read-out: Activity
# Outline: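 NCI primary one-dose screen: single concentration of 10^-5 M added to culture, 48 h incubation, SRB protein-dye endpoint. Percent growth of treated cells measured spectrophotometrically against untreated controls.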
# [5] = Octanol-phosphate buffer partition coefficient, log P of the compound after 5 hrs by shake-flask method; format: physicochemical
# Outline: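 Shake-flask method: 100 µL of 0.2 mg/mL stock diluted into 1.9 mL phosphate buffer pH 7.4 plus 2 mL mutually saturated n-octanol, protected from light. Vortexed 3 min, shaken 5 h at 25 °C. Both phases assayed by UV at 272 nm; log P = log([octanol]/[aqueous]), run in triplicate.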
# IGROV-1 = experiment: Growth inhibition of human IGROV1 cells assessed as cell growth at 10^-5 M after 48 hrs by sulforhodamine B assay; format: functional; conditions: IGROV-1, 48 h, read-out: Activity; outline: as §2
SMILES,GI50 (NCI-H460),TGI (NCI-H460),CC50 (NCI-H460),growth at 10 µM (786-0),growth at 10 µM (NCI-H23),growth at 10 µM (SK-MEL-28 [1]),GI50 (SK-MEL-28 [2]),TGI (SK-MEL-28 [2]),CC50 (SK-MEL-28 [2]),growth at 10 µM (SF-539),growth at 10 µM (HCT-116),growth at 10 µM (BT-549),growth at 10 µM (MDA-MB-435),GI50 (SK-MEL-2),TGI (SK-MEL-2),CC50 (SK-MEL-2),growth at 10 µM (DU-145),solubility [3],inhibition [4],growth at 10 µM (U-251),other results
COc1cc(/C=C/C(=O)c2ccc(NC(=O)CN3CCN(c4cc5c(cc4F)c(=O)c(C(=O)O)cn5C4CC4)CC3)cc2)cc(OC)c1OC,0.37 µM,3.79 µM,> 100 µM,-67.8%,-35.6%,34%,1.1 µM,17 µM,98.2 µM,-15.8%,-88.2%,-86.7%,-1.52%,1.98 µM,5.38 µM,43.7 µM,2.17%,2.13 µg/mL,67.4%,-55.8%,logP at 5 h [5]: 0.753; growth at 10 µM (IGROV-1): -1.19%
O=C(CN1CCN(c2cc3c(cc2F)c(=O)c(C(=O)O)cn3C2CC2)CC1)Nc1ccc(C(=O)/C=C/c2ccccc2)cc1,3.17 µM,> 100 µM,> 100 µM,23.2%,24%,85.7%,18.8 µM,> 100 µM,> 100 µM,26.2%,-83.6%,9.61%,19.2%,2.94 µM,11.3 µM,> 100 µM,43.1%,2.73 µg/mL,57.2%,14.9%,logP at 5 h [5]: 1.29; growth at 10 µM (IGROV-1): 42.9%
